Experimental data: ChEMBL document CHEMBL4049427, “Use of Molecular Modeling to Design Selective NTS2 Neurotensin Analogues” (J Med Chem, 2017)
pKi: −log10 of the molar value. Square brackets hold non-standard residues; d marks the D form. Peptide text beside a SMILES is read from it. ξ: configuration not given here. ξOrn = NCCCC(N)C(=O)O

Legend:
[1] = molecular target: T1, Neurotensin receptor type 2 (Homo sapiens, UniProt O95665); experiment: Displacement of 125I-[Tyr3]-NT from human NTS2 receptor expressed in human 1321N1 cell membranes after 30 mins by gamma counting analysis
In short: (§1)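 Fresh membranes from 1321N1 cells stably expressing hNTS2 (DMEM, 10% FBS, G418). Nonspecific binding defined with 10^-5 M NT[8-13]. Filtration, γ-counting. IC50 converted to Ki via Cheng−Prusoff; mean of at least three experiments.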

[2] = molecular target: Neurotensin receptor type 1 (Homo sapiens, UniProt P30989); experiment: Displacement of 125I-[Tyr3]-NT from human NTS1 receptor expressed in CHOK1 cell membranes after 30 mins by gamma counting analysis
[3] = Displacement of 125I-[Tyr3]-NT from HA-tagged human NTS1 R212E mutant receptor expressed in HEK293 cell membranes after 30 mins by gamma counting analysis
In short: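 Membranes from HEK293 cells transfected with human HA-tagged NTS1-R212E (10 μg DNA, PEI), prepared fresh 48 h post-transfection. 50 μg membrane incubated with 130 pM 125I-[Tyr3]-NT in 50 mM Tris-HCl pH 7.5, 0.2% BSA with competitor 10^-11 to 10^-5 M, 30 min at 25 °C. Nonspecific binding defined with 10^-5 M NT[8-13]. Filtration, γ-counting. IC50 converted to Ki via Cheng−Prusoff; at least three experiments.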

Homo sapiens [4] = organism: Homo sapiens; experiment: Selectivity ratio of Ki for human NTS1 receptor expressed in CHOK1 cell membrane to Ki for human NTS2 receptor expressed in human 1321N1 cell membranes; format: cell-based
Homo sapiens [5] = organism: Homo sapiens; experiment: Selectivity ratio of Ki for human NTS1 receptor expressed in CHOK1 cell membranes to Ki for HA-tagged human NTS1 R212E mutant receptor expressed in HEK293 cell membranes; format: cell-based
In short: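 Ki was taken on two receptors. WT: 15 μg CHO-K1 hNTS1 membrane with 45 pM 125I-[Tyr3]-NT. R212E: HEK293 cells transfected by PEI with HA-tagged hNTS1-R212E, membranes made 48 h later; 50 μg membrane with 130 pM tracer. Both ran in Tris-HCl pH7.5 with 0.2% BSA, 30 min at 25 °C, with filtration and γ-counting. IC50 was converted to Ki by Cheng–Prusoff, and the ratio taken as WT Ki over mutant Ki.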

[6] = molecular target: T1, Neurotensin receptor type 2; experiment: Displacement of 125I-[Tyr3]-NT from human NTS2 receptor
In short: as §1, with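 “G418). 50 μg membrane incubated with 255 pM 125I-[Tyr3]-NT in 50 mM Tris-HCl pH 7.5, 0.2% BSA with competitor 10^-11 to 10^-5 M, 30 min at 25 °C.” for “G418).”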

Chain of Neurotensin receptor type 1 (P30989 whole entry): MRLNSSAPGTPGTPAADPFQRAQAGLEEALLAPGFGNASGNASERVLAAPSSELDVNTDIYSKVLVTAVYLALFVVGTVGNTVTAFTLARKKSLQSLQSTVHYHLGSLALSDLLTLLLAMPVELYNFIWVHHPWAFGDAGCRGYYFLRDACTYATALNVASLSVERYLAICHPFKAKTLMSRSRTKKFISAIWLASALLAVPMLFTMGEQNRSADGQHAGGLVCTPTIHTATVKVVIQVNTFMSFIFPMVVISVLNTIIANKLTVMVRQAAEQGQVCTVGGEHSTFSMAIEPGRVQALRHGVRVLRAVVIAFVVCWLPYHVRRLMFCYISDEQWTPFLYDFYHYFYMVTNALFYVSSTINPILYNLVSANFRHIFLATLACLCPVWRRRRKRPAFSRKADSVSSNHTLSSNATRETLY
T1 sequence (O95665 whole entry): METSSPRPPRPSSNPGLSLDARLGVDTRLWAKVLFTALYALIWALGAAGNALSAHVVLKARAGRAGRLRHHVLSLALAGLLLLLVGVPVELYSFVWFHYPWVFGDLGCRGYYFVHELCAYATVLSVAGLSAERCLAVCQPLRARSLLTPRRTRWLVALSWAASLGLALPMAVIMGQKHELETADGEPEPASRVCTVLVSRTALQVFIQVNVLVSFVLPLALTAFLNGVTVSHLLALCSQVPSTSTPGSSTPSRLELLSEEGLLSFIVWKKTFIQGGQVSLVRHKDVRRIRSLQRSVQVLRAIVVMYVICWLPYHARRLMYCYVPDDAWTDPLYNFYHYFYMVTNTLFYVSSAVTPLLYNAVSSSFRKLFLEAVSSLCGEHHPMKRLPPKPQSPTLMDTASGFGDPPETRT

| pKi [1] | pKi [2] | pKi [6] | Compound | pKi [3] | Ratio Ki (Homo sapiens [4]) | Ratio Ki (Homo sapiens [5]) |
| --- | --- | --- | --- | --- | --- | --- |
| 6.21 | < 5.00 | – | CC[C@H](C)[C@H](NC(=O)C(CCCN)NC(=O)[C@@H]1CCCN1C(=O)[C@H](CCCCN)NC(=O)[C@@H](N)CCCCN)C(=O)N[C@@H](CC(C)C)C(=O)O (stereo partly drawn) (H-KKP[ξOrn]IL-OH) | – | – | – |
| 6.32 | 6.34 | – | H-KKPHIL-OH | – | 0.96 | – |
| 5.80 | < 5.00 | – | H-KKPEIL-OH | < 5.00 | – | – |
| – | – | 9.02 | CC[C@H](C)[C@H](NC(=O)[C@H](Cc1ccc(O)cc1)NC(=O)[C@@H]1CCCN1C(=O)[C@H](CCCCN)NC(=O)[C@@H](N)CCCCN)C(=O)N[C@@H](CC(C)C)C(=O)O | – | – | – |

The remaining lines, values behind:

| Compound | pKi [1] | pKi [2] | pKi [6] | pKi [3] | Ratio Ki (Homo sapiens [4]) | Ratio Ki (Homo sapiens [5]) |
| --- | --- | --- | --- | --- | --- | --- |
| H-KKPKIL-OH | 6.58 | 5.24 | – | 6.70 | 21.8 | 28.6 |
| CC[C@H](C)[C@H](NC(=O)[C@H](CCCCN)NC(=O)[C@@H]1CCCN1C(=O)[C@H](CCCCN)NC(=O)[C@@H](N)CCCCN)C(=O)N[C@H](C[Si](C)(C)C)C(=O)O | 7.17 | – | – | – | 9.9 | 5.22 |
| H-KKPDIL-OH | 5.38 | < 5.00 | – | < 5.00 | – | – |
| CC[C@H](C)[C@H](NC(=O)[C@H](CCCCN)NC(=O)[C@@H]1CCCN1C(=O)[C@H](CCCCN)NC(=O)[C@@H](N)CCCCN)C(=O)N[C@@H](C[Si](C)(C)C)C(=O)O | – | 6.18 | – | 6.90 | – | – |
| CC[C@H](C)[C@H](NC(=O)[C@H](Cc1ccc(O)cc1)NC(=O)[C@@H]1CCCN1C(=O)[C@H](CCCNC(=N)N)NC(=O)[C@@H](N)CCCNC(=N)N)C(=O)N[C@@H](CC(C)C)C(=O)O | – | – | – | 8.33 | – | – |
